# Measurements as given in ChEMBL document CHEMBL1828627, “High-throughput-screening-based identification and structure-activity relationship characterization defined (S)-2-(1-aminoisobutyl)-1-(3-chlorobenzyl)benzimidazole as a highly antimycotic agent nontoxic to cell lines” (J Med Chem, 2011).
# Calls of active or inactive are those of the source.
# Test system: Candida albicans
# Experiment: Antifungal activity against Candida albicans SC5314 infected in HeLa cells at 20 uM after 5 days by fluorescein diacetate assay
# Type: functional, organism-based
# Method in brief: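 Primary HTS: HeLa cells co-incubated with C. albicans plus a single compound at ~20 μM for 5 days. Viability checked microscopically at 18 h and quantified at day 5 by fluorescein diacetate fluorescence. Wells also scanned visually for yeast growth. Hit criterion: >40% signal relative to the uninfected untreated HeLa (~100%) and infected untreated HeLa (~0%) controls.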
row,SMILES,inhibition
1,CCC(C)[C@H](N)c1nc2cc(Cl)c(Cl)cc2n1Cc1cccc(OC)c1 (stereo partly drawn),inactive
2,CCC(C)[C@H](N)c1nc2ccccc2n1Cc1cccc(OC)c1 (stereo partly drawn),inactive
3,CCC[C@H](N)c1nc2cc(Cl)c(Cl)cc2n1Cc1cccc(C)c1,inactive
4,Cc1cccc(Cn2c([C@H](C)N)nc3cc(Cl)c(Cl)cc32)c1,inactive
5,C[C@H](N)c1nc2ccccc2n1Cc1cccc(F)c1,inactive
6,CC(C)(N)c1nc2cc(Cl)c(Cl)cc2n1Cc1ccc(Cl)cc1,inactive
7,CC(C)[C@H](N)c1nc2ccccc2n1Cc1ccc(Cl)cc1,inactive
8,COc1cccc(Cn2c([C@H](C)N)nc3cc(C(F)(F)F)ccc32)c1,inactive
9,COc1cccc(Cn2c([C@@H](N)C(C)C)nc3ccccc32)c1,inactive
10,Cc1cccc(Cn2c([C@@H](N)C(C)C)nc3cc(C(F)(F)F)ccc32)c1,inactive
11,CCC[C@H](N)c1nc2ccccc2n1Cc1cccc(OC)c1,inactive
12,COc1cccc(Cn2c([C@H](C)N)nc3cc(Cl)c(Cl)cc32)c1,inactive
13,Cc1cccc(Cn2c([C@@H](N)C(C)C)nc3cc(Cl)c(Cl)cc32)c1,inactive
14,CCC[C@H](N)c1nc2cc(Cl)c(Cl)cc2n1Cc1ccc(Cl)cc1,inactive
15,CCC(C)[C@H](N)c1nc2cc(Cl)c(Cl)cc2n1Cc1cccc(F)c1 (stereo partly drawn),inactive
16,CC(C)(N)c1nc2cc(C(F)(F)F)ccc2n1Cc1ccc(Cl)cc1,inactive
17,CC(C)C[C@H](N)c1nc2cc(C(F)(F)F)ccc2n1Cc1cccc(F)c1,inactive
18,C[C@H](N)c1nc2ccccc2n1Cc1ccc(Cl)cc1,inactive
19,Cc1cccc(Cn2c([C@@H](N)CC(C)C)nc3cc(Cl)c(Cl)cc32)c1,inactive
20,CC(C)(N)c1nc2cc(Cl)c(Cl)cc2n1Cc1cccc(F)c1,inactive
21,CCC[C@H](N)c1nc2cc(C(F)(F)F)ccc2n1Cc1ccc(Cl)cc1,inactive
22,CCC[C@H](N)c1nc2cc(Cl)c(Cl)cc2n1Cc1cccc(OC)c1,inactive
23,COc1cccc(Cn2c(C(C)(C)N)nc3cc(Cl)c(Cl)cc32)c1,inactive
24,Cc1cccc(Cn2c(C(C)(C)N)nc3cc(Cl)c(Cl)cc32)c1,inactive
25,Cc1cccc(Cn2c([C@H](C)N)nc3cc(C(F)(F)F)ccc32)c1,inactive

row,SMILES,inhibition
1,C[C@H](N)c1nc2cc(C(F)(F)F)ccc2n1Cc1cccc(Cl)c1,inactive
2,CC(C)[C@H](N)c1nc2cc(C(F)(F)F)ccc2n1Cc1ccc(Cl)cc1,inactive
3,COc1cccc(Cn2c([C@@H](N)CC(C)C)nc3cc(Cl)c(Cl)cc32)c1,inactive
4,CC(C)[C@H](N)c1nc2cc(C(F)(F)F)ccc2n1Cc1cccc(Cl)c1,inactive
5,COc1cccc(Cn2c([C@@H](N)CC(C)C)nc3cc(C(F)(F)F)ccc32)c1,inactive
6,CC(C)[C@H](N)c1nc2cc(Cl)c(Cl)cc2n1Cc1ccc(Cl)cc1,inactive
7,COc1cccc(Cn2c(C(C)(C)N)nc3ccccc32)c1,inactive
8,CC(C)(N)c1nc2cc(C(F)(F)F)ccc2n1Cc1cccc(Cl)c1,inactive
9,CC(C)C[C@H](N)c1nc2cc(Cl)c(Cl)cc2n1Cc1cccc(F)c1,inactive
10,CCC(C)[C@H](N)c1nc2ccccc2n1Cc1cccc(F)c1 (stereo partly drawn),inactive
11,COc1cccc(Cn2c(C(C)(C)N)nc3cc(C(F)(F)F)ccc32)c1,inactive
12,CCC[C@H](N)c1nc2ccccc2n1Cc1cccc(F)c1,inactive
13,Cc1cccc(Cn2c([C@@H](N)CC(C)C)nc3ccccc32)c1,inactive
14,CCC[C@H](N)c1nc2ccccc2n1Cc1cccc(Cl)c1,inactive
15,CCC(C)[C@H](N)c1nc2cc(C(F)(F)F)ccc2n1Cc1cccc(Cl)c1 (stereo partly drawn),inactive
16,CCC[C@H](N)c1nc2cc(Cl)c(Cl)cc2n1Cc1cccc(F)c1,inactive
17,CC(C)C[C@H](N)c1nc2cc(C(F)(F)F)ccc2n1Cc1ccc(Cl)cc1,inactive
18,CCC[C@H](N)c1nc2cc(C(F)(F)F)ccc2n1Cc1cccc(F)c1,inactive
19,CCC(C)[C@H](N)c1nc2cc(Cl)c(Cl)cc2n1Cc1cccc(C)c1 (stereo partly drawn),inactive
20,CCC(C)[C@H](N)c1nc2ccccc2n1Cc1cccc(C)c1 (stereo partly drawn),inactive
21,CCC[C@H](N)c1nc2cc(C(F)(F)F)ccc2n1Cc1cccc(C)c1,inactive
22,CCC(C)[C@H](N)c1nc2ccccc2n1Cc1ccc(Cl)cc1 (stereo partly drawn),inactive
23,COc1cccc(Cn2c([C@H](C)N)nc3ccccc32)c1,inactive
24,C[C@H](N)c1nc2cc(C(F)(F)F)ccc2n1Cc1cccc(F)c1,inactive
25,C[C@H](N)c1nc2cc(Cl)c(Cl)cc2n1Cc1cccc(F)c1,inactive

row,SMILES,inhibition
1,Cc1cccc(Cn2c(C(C)(C)N)nc3ccccc32)c1,inactive
2,CCC(C)[C@H](N)c1nc2cc(C(F)(F)F)ccc2n1Cc1cccc(F)c1 (stereo partly drawn),inactive
3,COc1cccc(Cn2c([C@@H](N)C(C)C)nc3cc(Cl)c(Cl)cc32)c1,inactive
4,C[C@H](N)c1nc2cc(Cl)c(Cl)cc2n1Cc1cccc(Cl)c1,inactive
5,CC(C)[C@H](N)c1nc2cc(C(F)(F)F)ccc2n1Cc1cccc(F)c1,inactive
6,CCC(C)[C@H](N)c1nc2cc(C(F)(F)F)ccc2n1Cc1ccc(Cl)cc1 (stereo partly drawn),inactive
7,C[C@H](N)c1nc2cc(Cl)c(Cl)cc2n1Cc1ccc(Cl)cc1,inactive
8,CCC(C)[C@H](N)c1nc2cc(Cl)c(Cl)cc2n1Cc1ccc(Cl)cc1 (stereo partly drawn),inactive
9,CCC[C@H](N)c1nc2cc(Cl)c(Cl)cc2n1Cc1cccc(Cl)c1,inactive
10,CCC(C)[C@H](N)c1nc2cc(C(F)(F)F)ccc2n1Cc1cccc(C)c1 (stereo partly drawn),inactive
11,C[C@H](N)c1nc2cc(C(F)(F)F)ccc2n1Cc1ccc(Cl)cc1,inactive
12,CC(C)C[C@H](N)c1nc2cc(C(F)(F)F)ccc2n1Cc1cccc(Cl)c1,inactive
13,COc1cccc(Cn2c([C@@H](N)CC(C)C)nc3ccccc32)c1,inactive
14,CCC[C@H](N)c1nc2cc(C(F)(F)F)ccc2n1Cc1cccc(OC)c1,inactive
15,CC(C)(N)c1nc2cc(Cl)c(Cl)cc2n1Cc1cccc(Cl)c1,inactive
16,CC(C)(N)c1nc2ccccc2n1Cc1cccc(Cl)c1,inactive
17,CC(C)[C@H](N)c1nc2cc(Cl)c(Cl)cc2n1Cc1cccc(Cl)c1,inactive
18,CC(C)C[C@H](N)c1nc2cc(Cl)c(Cl)cc2n1Cc1cccc(Cl)c1,inactive
19,CC(C)C[C@H](N)c1nc2ccccc2n1Cc1cccc(Cl)c1,inactive
20,CC(C)C[C@H](N)c1nc2cc(Cl)c(Cl)cc2n1Cc1ccc(Cl)cc1,inactive
21,CCC(C)[C@H](N)c1nc2cc(C(F)(F)F)ccc2n1Cc1cccc(OC)c1 (stereo partly drawn),inactive
22,Cc1cccc(Cn2c([C@@H](N)CC(C)C)nc3cc(C(F)(F)F)ccc32)c1,inactive
23,CC(C)(N)c1nc2cc(C(F)(F)F)ccc2n1Cc1cccc(F)c1,inactive
